Screens: PubChem, Sanford-Burnham Center for Chemical Genomics
Shown are actives, neighbours in structure and some others; about 2.5% of the full set was active somewhere.
SENP8 block-1 = SENP8 protease inhibition; purified SENP8, Z-RLRGG-aminoluciferin cleavage, luminescence; inhibition, % at 10 µM; 1.2% of 330,000 active; AID 2540; in the data active = inhibition above about 50%
SENP6 block = SENP6 protease inhibition | inhibition, % at 10 µM | Recombinant SENP6 catalytic domain, aminoluciferin luminescence | 1.8% of 330,000 active | AID 2599 | Q9GZR1;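 active = inhibition above about 50% at the single tested dose, limit read from the data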;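 note: plate controls were DMSO wells with enzyme for no effect and DMSO wells lacking enzyme for full effect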
Target sequence (Q9GZR1 628-1112 limits assumed): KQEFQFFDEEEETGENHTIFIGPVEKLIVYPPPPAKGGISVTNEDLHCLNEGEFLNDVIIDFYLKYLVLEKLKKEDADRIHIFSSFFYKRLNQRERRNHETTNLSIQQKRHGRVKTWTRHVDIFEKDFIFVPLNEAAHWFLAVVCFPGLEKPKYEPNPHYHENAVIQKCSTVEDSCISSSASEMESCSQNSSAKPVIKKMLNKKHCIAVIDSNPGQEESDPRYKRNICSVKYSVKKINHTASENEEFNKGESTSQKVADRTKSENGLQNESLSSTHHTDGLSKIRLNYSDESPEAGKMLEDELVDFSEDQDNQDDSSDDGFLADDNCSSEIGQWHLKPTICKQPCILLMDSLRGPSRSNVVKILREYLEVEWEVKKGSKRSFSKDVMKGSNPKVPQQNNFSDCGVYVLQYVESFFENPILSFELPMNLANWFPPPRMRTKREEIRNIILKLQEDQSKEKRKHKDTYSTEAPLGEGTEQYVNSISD
SENP1 FRET inh = inhibitors of human SENP1 SUMO protease catalytic domain | recombinant SENP1 catalytic domain, CyPet-SUMO1-YPet FRET cleavage | inhibition, % at 10 µM | 0.21% of 360,000 active;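 active = inhibition at least 30% at 10 µM, raw YFP signal under a set limit, fluorescence ratio 0.5 to 1.5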;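 note: 0% = enzyme with DMSO and 100% = no enzyme wells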
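Test system: human SENP1 catalytic domain; medium: Tris pH 8 buffer plus EDTA, NaCl, BME, BSA, NP40, catalase; incubation: 50 min reaction at room temperature; technique: FRET, CFP and YFP emission; controls: no-enzyme low control and enzyme-plus-DMSO high control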
SENP8 block-2 = blocks human SENP8 cleavage of Nedd8 substrate; 0.64% of 360,000 active; inhibition, % at 20 µM; AID 602440; recombinant SENP8, Nedd8 substrate fluorescence; in the data active = inhibition mostly above about 40%, no sharp cut-off; inactive = mostly below about 27%
SENP7 block = blocks the human protease SENP7; AID 434973; inhibition, % at 5 µM; Q9BQF6; recombinant SENP7, Z-RLRGG-aminoluciferin luminescence, 40 min; 1.5% of 330,000 active;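 active = inhibition above about 50% at the single test dose, limit read from the data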;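 note: plate controls were DMSO with enzyme for no effect and no enzyme buffer wells for full effect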
SENP8 confirm = confirmation of human SENP8 protease inhibitors | shares compounds with SENP7 block | Recombinant SENP8, Z-RLRGG-aminoluciferin luminescence, 60 min | inhibition, % at 12.5 µM | 40% of 6,200 active | AID 488912;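 active = mean inhibition across replicates above about 50%, limit read from the data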
SENP6 confirm = human SENP6 inhibition, confirmed; shares compounds with SENP7 block; recombinant SENP6, Z-RLRGG-aminoluciferin luminescence; inhibition, % at 12.5 µM; 58% of 6,200 active; AID 488915
SENP7 conf = human SENP7 inhibition, confirmed; shares compounds with SENP7 block; recombinant SENP7, Z-RLRGG-aminoluciferin luminescence, 40 min; inhibition, % at 12.5 µM; 69% of 6,200 active; AID 488917
Casp3 select = caspase-3 inhibition (SENP selectivity assay) | shares compounds with SENP7 block | inhibition, % at 12.5 µM | 60% of 6,200 active | AID 488918 | purified caspase-3, Z-DEVD-aminoluciferin luminescence, 60 min;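 active = mean inhibition above about 50%, limit read from the data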;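 note: plate controls were enzyme with DMSO for no effect and wells without caspase-3 for full effect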
SENP luc ctr = interferes with luciferase luminescence in SENP counter-screen; shares compounds with SENP7 block; Pre-incubated SENP8/Z-RLRGG-aminoluciferin, luciferase luminescence interference; inhibition, % at 12.5 µM; 39% of 6,200 active; AID 488919;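 active = mean inhibition above about 50% when retested at one dose, limit read from the data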;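 note: plate controls were DMSO wells with completed reaction for no effect and substrate without enzyme for full effect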
The depositor's hits bear a star.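 Rule for the calls, unless noted: active = mean inhibition above about 50% in the one-dose retest (limit read from the data); inactive = the rest.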

For CC[C@@H](C)C(NC(=O)OC(C)(C)C)c1cn([C@@H](Cc2ccc(O)cc2)C(=O)N2CCN(C(=O)OC(C)(C)C)CC2)nn1 (stereo not given in full) the results were SENP8 block-1 47.8, SENP6 block 81.8*, SENP1 FRET inh 3.8, SENP8 block-2 2.8, SENP7 block 32.7, SENP8 confirm -1.4, SENP6 confirm -5.4, SENP7 conf -0.2, Casp3 select 6.2 and SENP luc ctr 6.7.
C/C(=N/OC(=O)c1ccc(C)cc1)c1cccs1 was read as SENP8 block-1 98.3*, SENP6 block 97.1*, SENP1 FRET inh 5.9, SENP8 block-2 18.2, SENP7 block 99.8*, SENP8 confirm 98.3*, SENP6 confirm 99.0*, SENP7 conf 101.9*, Casp3 select 97.3* and SENP luc ctr 97.0*.
`O=C(/C=C/Nc1ccccc1)c1ccc(Oc2ncccn2)cc1` gave SENP8 block-1 64.7*, SENP6 block 76.2*, SENP1 FRET inh -73.8, SENP8 block-2 -294.5, SENP7 block 82.1*, SENP8 confirm 28.7, SENP6 confirm 58.2*, SENP7 conf 59.2*, Casp3 select 82.4* and SENP luc ctr 13.8.
`CNc1ccccc1` gave SENP8 block-1 8.5, SENP6 block -4.4, SENP1 FRET inh 3.1, SENP8 block-2 12.8 and SENP7 block 3.8.
Cc1[nH]c2ccccc2c1/C=C/c1nc2ccccc2c(=O)[nH]1 was read as SENP8 block-1 -16.0, SENP6 block -5.3, SENP1 FRET inh -34.0, SENP8 block-2 -406.2 and SENP7 block 3.0.
`COc1ccccc1-c1cn(CC[C@H]2CC[C@@H](NS(=O)(=O)c3ccccc3C)[C@@H](CO)O2)nn1` gave SENP1 FRET inh 3.1 and SENP8 block-2 12.8.
`O=c1cc(-c2ccc(O)c(O)c2)oc2cc(O)cc(O)c12` gave SENP8 block-1 13.2, SENP6 block 6.3, SENP1 FRET inh 24.9, SENP8 block-2 31.9 and SENP7 block -7.1.
Screening Cc1ccc(S(=O)(=O)NN/C(=N/S(=O)(=O)c2ccccc2)c2ccccc2)cc1 returned SENP8 block-1 -10.7, SENP6 block -10.9, SENP1 FRET inh 2.0, SENP8 block-2 2.0 and SENP7 block -2.6.
Screening CN(C)C(CNc1ccc(S(C)(=O)=O)cc1[N+](=O)[O-])c1ccccc1 (stereo not given) returned SENP8 block-1 44.0, SENP6 block 65.1*, SENP1 FRET inh 3.2, SENP8 block-2 33.8, SENP7 block 5.8, SENP8 confirm 3.9, SENP6 confirm 2.2, SENP7 conf 6.2, Casp3 select 2.3 and SENP luc ctr 2.6.
COc1cc(O)sc1C=Nc1ccc(Cl)cc1 was read as SENP8 block-1 82.3*, SENP6 block 95.0*, SENP1 FRET inh -30.8, SENP8 block-2 -7.6, SENP7 block 91.5*, SENP8 confirm 85.4*, SENP6 confirm 86.9*, SENP7 conf 100.3*, Casp3 select 84.0* and SENP luc ctr 56.8*.
`Cc1c2cc(O)c(=O)cc-2oc2cc(O)c(O)cc12` gave SENP8 block-1 7.7, SENP6 block 15.7, SENP1 FRET inh -13.9, SENP8 block-2 -166.2 and SENP7 block 2.4.
For CNC(=O)c1ccsc1NC(=O)c1ccc2c(c1)CCCC2 the results were SENP8 block-1 38.4, SENP6 block 58.7*, SENP1 FRET inh -2.7, SENP8 block-2 -200.5, SENP7 block 53.9*, SENP8 confirm 59.5*, SENP6 confirm 60.0*, SENP7 conf 82.2*, Casp3 select 32.3 and SENP luc ctr 21.7.
Screening COc1ccc(NC(=O)COC(=O)c2ccc3ccccc3n2)cc1 returned SENP8 block-1 -3.0, SENP6 block -5.9, SENP1 FRET inh 7.0, SENP8 block-2 12.1 and SENP7 block -4.3.
Screening Cc1nn(C(=O)c2ccc3c(c2)OCO3)c(N)c1-c1ccccc1 returned SENP8 block-1 59.2*, SENP6 block 83.0*, SENP1 FRET inh 8.5, SENP8 block-2 8.5, SENP7 block 65.1*, SENP8 confirm 4.8, SENP6 confirm 77.8*, SENP7 conf 96.2*, Casp3 select 68.3* and SENP luc ctr 37.1.
For Cc1c(Cl)cccc1NC(=S)N1CCCN(Cc2ccc(F)cc2)C1 the results were SENP8 block-1 -3.2, SENP6 block -10.8, SENP1 FRET inh -0.1, SENP8 block-2 16.8 and SENP7 block -1.0.
For Oc1cc(NCc2ccc(F)cc2)cc2cccnc12 the results were SENP8 block-1 10.4, SENP6 block 22.9, SENP1 FRET inh -2.5, SENP8 block-2 -23.7 and SENP7 block 3.5.
Screening COCCNC(=O)CN(C(=O)c1ccc(N2CCCC2)nc1)c1ccc(F)c(Cl)c1 returned SENP8 block-1 56.1*, SENP6 block 50.7*, SENP1 FRET inh 1.6, SENP8 block-2 -5.0, SENP7 block 1.4, SENP8 confirm 13.3, SENP6 confirm 9.9, SENP7 conf 12.2, Casp3 select 4.2 and SENP luc ctr 7.1.
`COc1cc(/C=N/NC(=O)c2ccoc2C)ccc1O` gave SENP8 block-1 59.8*, SENP6 block 68.0*, SENP1 FRET inh 2.0, SENP8 block-2 -21.7, SENP7 block 60.9*, SENP8 confirm 65.8*, SENP6 confirm 64.0*, SENP7 conf 89.1*, Casp3 select 89.3* and SENP luc ctr 68.9*.
For CCCN1CCN(CCCNC(=O)CN2C(=O)COc3ccc(C(C)(C)C)cc32)CC1 the results were SENP1 FRET inh -0.5 and SENP8 block-2 17.3.
`COC(=O)c1ccc(COC(=O)c2ccc(CS(=O)(=O)c3ccc(C)cc3)cc2)cc1` gave SENP8 block-1 -3.2, SENP6 block -29.4, SENP1 FRET inh 1.7, SENP8 block-2 20.2 and SENP7 block -6.4.
Screening O=C(COc1ccc(-c2ccccc2)cc1)NNC(=O)NC1CCCCC1 returned SENP8 block-1 -5.0, SENP6 block -10.1, SENP1 FRET inh 2.0, SENP8 block-2 -22.0 and SENP7 block -5.9.
Screening CNc1cncc(-c2ccc(OC)c(OC)c2)n1 returned SENP1 FRET inh -7.0 and SENP8 block-2 inactive.
Cc1ccc(-c2nc(-c3ccncc3)no2)cc1Cl was read as SENP8 block-1 23.4, SENP6 block 29.9, SENP1 FRET inh -1.4, SENP8 block-2 11.9, SENP7 block 54.8*, SENP8 confirm 22.7, SENP6 confirm 20.2, SENP7 conf 34.7, Casp3 select 38.6 and SENP luc ctr 10.8.
